The source made the active and inactive calls.
Legend:
[1] = target: T1, Acid ceramidase (Homo sapiens) (UniProt Q13510); assay: Inhibition of ACDase in human MCF7 cells assessed as upregulation of dihydroceramide at 10 uM after 1 hr by LC-MS/MS analysis; assay type: cell-based
T1 sequence (whole entry): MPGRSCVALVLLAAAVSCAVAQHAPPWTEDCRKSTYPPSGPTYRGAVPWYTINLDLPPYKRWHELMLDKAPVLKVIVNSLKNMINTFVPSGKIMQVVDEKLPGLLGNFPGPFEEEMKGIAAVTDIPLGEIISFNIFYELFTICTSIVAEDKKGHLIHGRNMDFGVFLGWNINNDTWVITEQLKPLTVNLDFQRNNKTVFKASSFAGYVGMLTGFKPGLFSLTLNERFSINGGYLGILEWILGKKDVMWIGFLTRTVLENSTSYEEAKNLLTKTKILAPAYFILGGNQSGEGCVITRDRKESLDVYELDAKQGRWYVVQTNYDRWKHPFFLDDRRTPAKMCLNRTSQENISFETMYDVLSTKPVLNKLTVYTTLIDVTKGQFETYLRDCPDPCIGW

[2] = system: MCF7; assay: Down regulation of alpha-ACDase protein expression in human MCF7 cells at >2.5 uM after 1 hr by Western blot analysis; assay type: functional, cell-based
How it was run: (§1)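 MCF7 cells seeded overnight (1×10^6 per 100 mm dish) were exposed to vehicle or 10 μM LCL521 for 1, 2, 5, 8, 15 and 24h, or to 0.1–10 μM for 1h. α- and precursor (P-)ACDase detected by western blot; actin monitored loading and transfer.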

[3] = target: T1, Acid ceramidase (Homo sapiens); assay: Inhibition of ACDase in human MCF7 cells assessed as down regulation of sphingosine at 10 uM after 2 hrs by LC-MS/MS analysis; assay type: cell-based
How it was run: (§2)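 Exposure of MCF7 cells to vehicle or 10 μM LCL521 for 0.25–24h. Cer, Sph and S1P measured by LC-MS/MS in pellet lipid extracts, normalized to lipid phosphate, given as % control; means ± st dev of 4 replicates.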

[4] = target: T1, Acid ceramidase (Homo sapiens); assay: Inhibition of ACDase in human MCF7 cells assessed as down regulation of dihydrosphingosine at 10 uM after 1 hr by LC-MS/MS analysis; assay type: cell-based
[5] = system: MCF7; assay: Down regulation of alpha-ACDase expression in human MCF7 cells at 1 uM after 10 hrs by Western blot analysis; assay type: functional, cell-based
[6] = system: MCF7; assay: Down regulation of alpha-ACDase protein expression in human MCF7 cells at 1 uM after 1 hr by Western blot analysis; assay type: functional, cell-based
How it was run: (§3)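 MCF7 cells (RPMI 1640, 10% FBS, 37°C, 5% CO2; 1×10^6 seeded in 100 mm dishes overnight) exposed to vehicle or LCL521, 0.1–10 μM for 1h, or 1 μM for 0.25–10h. α-ACDase detected by western blot, with actin as the loading/transfer control.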

[7] = system: MCF7; assay: Down regulation of p-ACDase expression in human MCF7 cells at 10 uM after 8 hrs by Western blot analysis; assay type: functional, cell-based; how it was run: as §1
[8] = system: MCF7; assay: Down regulation of alpha-ACDase expression in human MCF7 cells at 10 uM after 8 hrs by Western blot analysis; assay type: functional, cell-based; how it was run: as §1
[9] = system: MCF7; assay: Down regulation of alpha-ACDase protein expression in human MCF7 cells at 10 uM after 1 hr by Western blot analysis; assay type: functional, cell-based; how it was run: as §1
[10] = target: T1, Acid ceramidase (Homo sapiens); assay: Inhibition of ACDase in human MCF7 cells assessed as upregulation of C16-ceramide species at 10 uM after 1 hr by LC-MS/MS analysis; assay type: cell-based
How it was run: (§4)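 MCF7 cells treated 1h with vehicle or 10 μM LCL521. Chain-length ceramide species and Sph in pellet lipid extracts quantified by LC-MS/MS per nmol lipid phosphate; means ± st dev of 6 replicates, t-test against control.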

[11] = system: PPC-1; assay: Down regulation of ACDase protein expression in human PPC1 cells at 5 to 10 uM after 5 hrs by Western blot analysis; assay type: functional, cell-based
How it was run: (§5)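 Cell lines SCC14A (mouth squamous carcinoma) and PPC-1 (prostate cancer) given a single treatment of LCL521; ACDase protein detected by western blot.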

[12] = target: T1, Acid ceramidase (Homo sapiens); assay: Inhibition of ACDase in human MCF7 cells assessed as down regulation of sphingosine at 10 uM after 1 to 24 hrs by LC-MS/MS analysis; assay type: cell-based; how it was run: as §2
[13] = system: MCF7; assay: Down regulation of p-ACDase expression in human MCF7 cells assessed as p-ACDase expression at 10 uM measured at 24 hrs by Western blot analysis; assay type: functional; how it was run: as §1
[14] = target: T1, Acid ceramidase (Homo sapiens); assay: Inhibition of ACDase in human MCF7 cells assessed as upregulation of dhC16-Cer species at 10 uM after 1 hr by LC-MS/MS analysis; assay type: cell-based
[15] = target: T1, Acid ceramidase (Homo sapiens); assay: Inhibition of ACDase in human MCF7 cells assessed as upregulation of ceramide at 10 uM after 2 hrs by LC-MS/MS analysis; assay type: cell-based; how it was run: as §2
[16] = target: T1, Acid ceramidase (Homo sapiens); assay: Inhibition of ACDase in human MCF7 cells assessed as upregulation of dihydroceramide species at 10 uM treated for 24 hrs after 1 hr treatment with myriocin by LC-MS/MS analysis; assay type: cell-based
How it was run: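 MCF7 cells pretreated 1h with 100nM myriocin, then combined with vehicle or 10 μM LCL521 for 24h. Cn-dhCer quantified by LC-MS/MS per nmol lipid phosphate; triplicates.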

[17] = target: T1, Acid ceramidase (Homo sapiens); assay: Inhibition of ACDase in human MCF7 cells assessed as upregulation of dihydroceramide species at 10 uM after 8 to 24 hrs by LC-MS/MS analysis; assay type: cell-based
How it was run: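 Over 8 and 24h, MCF7 cells received vehicle or 10 μM LCL521. Cn-dhCer species and dhSph quantified by LC-MS/MS in extracted lipids, normalized to lipid phosphate; means ± st dev of 4 replicates.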

[18] = target: T1, Acid ceramidase (Homo sapiens); assay: Inhibition of ACDase in human MCF7 cells assessed as down regulation of sphingosine 1-phosphate at 1 uM after 10 hrs by LC-MS/MS analysis; assay type: cell-based
How it was run: (§6)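 MCF7 cells received vehicle or 1 μM LCL521 for 10h. Lipids were extracted from cell pellets, and Cer, Sph and S1P were quantified by LC-MS/MS as pmol/nmol lipid phosphate, expressed as % control; means ± st dev of 5 replicates.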

[19] = system: MCF7; assay: Down regulation of alpha-ACDase protein expression in human MCF7 cells up to 1 uM after 1 hr by Western blot analysis; assay type: functional, cell-based; how it was run: as §3
[20] = target: T1, Acid ceramidase (Homo sapiens); assay: Inhibition of ACDase in human MCF7 cells assessed as upregulation of ceramide at 10 uM after 8 to 24 hrs by LC-MS/MS analysis; assay type: cell-based; how it was run: as §2
[21] = target: T1, Acid ceramidase (Homo sapiens); assay: Inhibition of ACDase in human MCF7 cells assessed as down regulation of sphingosine at 10 uM after 24 hrs by LC-MS/MS analysis; assay type: cell-based; how it was run: as §2
[22] = target: T1, Acid ceramidase (Homo sapiens); assay: Inhibition of ACDase in human MCF7 cells assessed as down regulation of sphingosine at 1 uM after 10 hrs by LC-MS/MS analysis; assay type: cell-based; how it was run: as §6
[23] = system: UMSCC14A; assay: Down regulation of ACDase protein expression in human UMSCC14A cells at 5 to 10 uM after 5 hrs by Western blot analysis; assay type: functional, cell-based; how it was run: as §5
[24] = system: MCF7; assay: Down regulation of alpha-ACDase expression in human MCF7 cells at 10 uM after 2 to 24 hrs by Western blot analysis; assay type: functional, cell-based; how it was run: as §1
[25] = target: T2, Sphingolipid delta(4)-desaturase DES1 (Homo sapiens) (UniProt O15121); assay: Inhibition of dihydroceramide desaturase in human MCF7 cells assessed as decrease in remaining activity at 5 to 10 uM after 24 hrs; assay type: cell-based
T2 sequence (whole entry): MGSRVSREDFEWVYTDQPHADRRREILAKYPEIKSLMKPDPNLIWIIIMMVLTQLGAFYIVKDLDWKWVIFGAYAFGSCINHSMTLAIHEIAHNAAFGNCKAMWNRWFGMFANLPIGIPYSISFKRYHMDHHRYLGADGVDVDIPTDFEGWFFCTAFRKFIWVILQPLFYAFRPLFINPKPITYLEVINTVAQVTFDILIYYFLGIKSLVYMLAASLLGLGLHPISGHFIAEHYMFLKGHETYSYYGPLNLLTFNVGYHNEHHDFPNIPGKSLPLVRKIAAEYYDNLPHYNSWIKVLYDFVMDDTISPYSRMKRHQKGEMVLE
How it was run: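 Intact MCF7 cells (3×10^6 seeded in 150 mm dishes overnight) treated with vehicle or LCL521 for 24h. Cells were then pelleted and dihydroceramide desaturase activity assayed by a prior method. Means ± st dev of triplicates versus 0 μM.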

[26] = system: MCF7; assay: Down regulation of alpha-ACDase expression in human MCF7 cells at 10 uM after 24 hrs in presence of cyclohexamide by Western blot analysis; assay type: functional, cell-based
How it was run: (§7)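 MCF7 cells pretreated 1h with vehicle or 40 μM cycloheximide, then given vehicle or 10 μM LCL521 alone or combined for 1, 8 and 24h. P- and α-ACDase detected by western blot against actin.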

[27] = target: T1, Acid ceramidase (Homo sapiens); assay: Inhibition of ACDase in human MCF7 cells assessed as upregulation of C14-ceramide species at 10 uM after 1 hr by LC-MS/MS analysis; assay type: cell-based; how it was run: as §4
[28] = system: MCF7; assay: Down regulation of p-ACDase expression in human MCF7 cells at 10 uM after 24 hrs in presence of cyclohexamide by Western blot analysis; assay type: functional, cell-based; how it was run: as §7
[29] = system: MCF7; assay: Down regulation of alpha-ACDase protein expression in human MCF7 cells at 10 uM treated for 5 hrs after pretreatment with 4 uM CA-074me for 30 mins by Western blot analysis; assay type: functional, cell-based
How it was run: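 MCF7 cells pretreated with a cathepsin B inhibitor, then exposed to 10 μM LCL521. α-ACDase protein assessed by western blot.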

[30] = target: T1, Acid ceramidase (Homo sapiens); assay: Inhibition of ACDase in human MCF7 cells assessed as down regulation of sphingosine 1-phosphate at 10 uM after 24 hrs by LC-MS/MS analysis; assay type: cell-based; how it was run: as §2

CCCCCCCCCCCCCC(=O)N[C@H](COC(=O)CN(C)C)[C@H](OC(=O)CN(C)C)c1ccc([N+](=O)[O-])cc1.Cl.Cl
inactive: inhibition [5] | Activity [6] | inhibition [16] | inhibition [18] | Activity [19] | inhibition [21] | inhibition [22] | Activity [29]
active: inhibition [1] | Activity [2] Dose-dependent effect | inhibition [3] | inhibition [4] | Activity [7] | Activity [8] | Activity [9] | inhibition [10] | Activity [11] | inhibition [12] | inhibition [14] | inhibition [15] | inhibition [17] | inhibition [20] | Activity [23] | Activity [24] | inhibition [25] | Activity [26] | inhibition [27] | Activity [28] | inhibition [30]
>70%: Activity [13]

Source: ChEMBL document CHEMBL4308872, “Dose dependent actions of LCL521 on acid ceramidase and key sphingolipid metabolites” (2018)
